According to publication PMC10373209 (ACS Omega, 2023):
Entries after “also recorded” stand apart in the source; their conditions may differ.

How the values were obtained:
Taq DNA polymerase = Taq DNA polymerase (Thermus aquaticus, UniProt P19821); test: Taq DNA polymerase inhibition; type: biochemical; details: for inhibitory activity against Taq DNA polymerase (in words): PCR assay
SRP-ΔΔΔΔ (ΔΔΔΔpdr) = test: Yeast growth inhibition dose-response, SRP-ΔΔΔΔ; type: cell-based, Saccharomyces cerevisiae; details: 1–128 μM range
In short: (§1)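 S. cerevisiae haploid MATa deletion strains (wild-type reference BY4741) were grown in YPD at 25 °C. In a broth microdilution assay, an inoculum of OD620 0.001 (~25,000 cells/mL) was exposed to test compound at 1–128 μM in 1:2 serial dilutions. The zero control was eight technical replicates of 1% (v/v) DMSO.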

Δrad9 Δrad52 (ΔΔrad) = test: Yeast growth inhibition dose-response, Δrad9 Δrad52; type: cell-based, Saccharomyces cerevisiae; details: for cytotoxicity in ΔΔrad (in words): 1–128 μM range; for DNA damage in S. cerevisiae (in words): inferred from hypersensitivity of Δrad9 Δrad52
In short: as §1

[1] = molecular target: M-MLV Reverse Transcriptase (RT-MMLV) (Moloney murine leukemia virus, UniProt P03355); test: Retrotranscription inhibition; type: biochemical, myeloid murine leukemia virus

Sequence of Taq DNA polymerase (P19821 whole entry): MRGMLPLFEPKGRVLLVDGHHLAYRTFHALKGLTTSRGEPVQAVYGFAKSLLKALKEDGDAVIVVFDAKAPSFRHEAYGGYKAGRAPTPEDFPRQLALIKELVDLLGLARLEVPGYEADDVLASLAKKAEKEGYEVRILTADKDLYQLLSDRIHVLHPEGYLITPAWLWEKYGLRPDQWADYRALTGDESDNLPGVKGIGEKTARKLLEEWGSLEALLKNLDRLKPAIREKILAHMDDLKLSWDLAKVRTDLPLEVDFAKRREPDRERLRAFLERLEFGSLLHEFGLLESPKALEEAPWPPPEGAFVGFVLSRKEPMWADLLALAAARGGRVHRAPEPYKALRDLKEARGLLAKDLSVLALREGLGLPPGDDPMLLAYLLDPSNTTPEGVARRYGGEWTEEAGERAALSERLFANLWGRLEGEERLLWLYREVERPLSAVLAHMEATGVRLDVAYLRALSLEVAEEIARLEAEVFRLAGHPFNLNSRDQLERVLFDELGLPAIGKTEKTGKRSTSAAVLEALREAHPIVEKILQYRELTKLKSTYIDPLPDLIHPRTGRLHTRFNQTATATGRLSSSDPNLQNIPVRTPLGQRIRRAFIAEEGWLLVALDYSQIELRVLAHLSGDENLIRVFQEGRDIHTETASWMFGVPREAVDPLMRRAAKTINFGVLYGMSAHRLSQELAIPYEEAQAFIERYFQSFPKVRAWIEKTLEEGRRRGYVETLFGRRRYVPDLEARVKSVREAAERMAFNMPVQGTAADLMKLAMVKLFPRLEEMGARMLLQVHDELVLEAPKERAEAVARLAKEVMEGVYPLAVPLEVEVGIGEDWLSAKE

O=c1cc(CCl)c2ccc(O)cc2o1 [Compound 2a, 4-(Chloromethyl)-7-hydroxy-2H-chromen-2-one]
inhibitory activity against Taq DNA polymerase (in words) (Taq DNA polymerase): low or null in vitro activity

O=c1cc(CCl)c2cc(O)ccc2o1 [Compound 2b, 4-(Chloromethyl)-6-hydroxy-2H-chromen-2-one]
inhibitory activity against Taq DNA polymerase (in words) (Taq DNA polymerase): low or null in vitro activity

O=c1cc(CCl)c2ccc(O)c(O)c2o1 [Compound 2c, 4-(Chloromethyl)-7,8-dihydroxy-2H-chromen-2-one]
IC50 (Taq DNA polymerase): 142 ± 3.4 µM

O=c1cc(CCl)c2c(O)cc(O)cc2o1 [Compound 2d, 4-(Chloromethyl)-5,7-dihydroxy-2H-chromen-2-one]
IC50 (Taq DNA polymerase): 20.7 ± 2.1 µM

CC(=O)Oc1ccc2c(CSC(C)=O)cc(=O)oc2c1 [Compound 3c, 4-((Acetylthio)methyl)-2-oxo-2H-chromen-7-yl acetate]
IC50 (Taq DNA polymerase): 48.2 ± 1.2 µM

CC(=O)SCc1cc(=O)oc2cc(O)ccc12 [Compound 3d, S-((7-Hydroxy-2-oxo-2H-chromen-4-yl)methyl) ethanethioate]
IC50 (Taq DNA polymerase): 143 ± 4.22 µM

CC(=O)SCc1cc(=O)oc2ccc(O)cc12 [Compound 3e, S-((6-Hydroxy-2-oxo-2H-chromen-4-yl)methyl) ethanethioate]
IC50 (Taq DNA polymerase): 188 ± 19.4 µM

COc1ccc2oc(=O)cc(CSC(C)=O)c2c1 [Compound 3f, S-((6-Methoxy-2-oxo-2H-chromen-4-yl)methyl) ethanethioate]
inhibitory activity against Taq DNA polymerase (in words) (Taq DNA polymerase): absence of activity

CC(=O)Oc1ccc2oc(=O)cc(CSC(C)=O)c2c1 [Compound 3g, 4-((Acetylthio)methyl)-2-oxo-2H-chromen-6-yl acetate]
cytotoxicity in ΔΔΔΔpdr strain (in words) (SRP-ΔΔΔΔ (ΔΔΔΔpdr)): cytotoxic | inhibitory activity against Taq DNA polymerase (in words) (Taq DNA polymerase): without activity; also recorded: did not show in vitro activity

C=CCCOc1ccc2ccc(=O)oc2c1 [Compound 4b, 7-(But-3-en-1-yloxy)-2H-chromen-2-one]
cytotoxicity in ΔΔΔΔpdr strain (in words) (SRP-ΔΔΔΔ (ΔΔΔΔpdr)): cytotoxic

C=CCCCOc1ccc2ccc(=O)oc2c1 [Compound 4c, 7-(Pent-4-en-1-yloxy)-2H-chromen-2-one]
cytotoxicity in ΔΔΔΔpdr strain (in words) (SRP-ΔΔΔΔ (ΔΔΔΔpdr)): cytotoxic

O=c1cc(OCCCC2CO2)c2ccccc2o1 (stereo not drawn) [Compound 5a, 4-(3-(Oxiran-2-yl)propoxy)-2H-chromen-2-one]
cytotoxicity in ΔΔrad (in words) (Δrad9 Δrad52 (ΔΔrad)): Cytotoxicity was observed | DNA damage in S. cerevisiae (in words) (Δrad9 Δrad52 (ΔΔrad)): showed DNA damaging activity | activity in RT-PCR assay (in words) [1]: did not show activity

O=c1ccc2ccc(OCCC3CO3)cc2o1 (stereo not drawn) [Compound 5b, 7-(2-(Oxiran-2-yl)ethoxy)-2H-chromen-2-one]
cytotoxicity in ΔΔrad (in words) (Δrad9 Δrad52 (ΔΔrad)): Cytotoxicity was observed | DNA damage in S. cerevisiae (in words) (Δrad9 Δrad52 (ΔΔrad)): caused DNA damage; also recorded: showed DNA damaging activity | activity in RT-PCR assay (in words) [1]: without activity

O=c1ccc2ccc(OCCCC3CO3)cc2o1 (stereo not drawn) [Compound 5c, 7-(3-(Oxiran-2-yl)propoxy)-2H-chromen-2-one]
cytotoxicity in ΔΔrad (in words) (Δrad9 Δrad52 (ΔΔrad)): Cytotoxicity was observed | DNA damage in S. cerevisiae (in words) (Δrad9 Δrad52 (ΔΔrad)): caused DNA damage; also recorded: showed DNA damaging activity

CCCCOc1ccc2ccc(=O)oc2c1 [Compound 6a, 7-Butoxy-2H-chromen-2-one]
cytotoxicity in ΔΔΔΔpdr strain (in words) (SRP-ΔΔΔΔ (ΔΔΔΔpdr)): cytotoxic

CCCCCCOc1ccc2ccc(=O)oc2c1 [Compound 6b, 7-(Hexyloxy)-2H-chromen-2-one]
cytotoxicity in ΔΔΔΔpdr strain (in words) (SRP-ΔΔΔΔ (ΔΔΔΔpdr)): cytotoxic

CCCCCCCOc1ccc2ccc(=O)oc2c1 [Compound 6c, 7-(Heptyloxy)-2H-chromen-2-one]
cytotoxicity in ΔΔΔΔpdr strain (in words) (SRP-ΔΔΔΔ (ΔΔΔΔpdr)): cytotoxic

CC(=O)OC[C@@H]1OC(Oc2ccc3ccc(=O)oc3c2)C(OC(C)=O)[C@H](OC(C)=O)C1OC(C)=O (stereo partly drawn) [Compound 7c, (2S,4R)-2-(Acetoxymethyl)-6-((2-oxo-2H-chromen-7-yl)oxy)tetrahydro-2H-pyran-3,4,5-triyl triacetate]
cytotoxicity in ΔΔΔΔpdr strain (in words) (SRP-ΔΔΔΔ (ΔΔΔΔpdr)): cytotoxic
